This note sets out measurements from ChEMBL document CHEMBL1124414, “2(1H)-quinolinones with cardiac stimulant activity. 2. Synthesis and biological activities of 6-(N-linked, five-membered heteroaryl) derivatives” (1989).

Each structure is given as a SMILES string.

The subject of test [1] is Canis familiaris. Kind of test: Relative inotropic potency compared with 4-[4-[2-(1,1-dioxo-2-isothiazolidinyl)ethyl]-1-piperidinyl]-6,7-dimethoxyquinazoline at 50 ug/kg after administration at 25 ug/kg intravenously to anesthetized dogs. The test is classed as functional, Canis lupus familiaris. In outline: (§1)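 Anesthetized dogs instrumented for dP/dt max from left ventricular pressure by carotid catheter. Drug given iv in 0.9% saline. The standard quinazoline inotrope (50 μg/kg iv) was tested in the same dog. Relative potency = (% increase in dP/dt max to drug ÷ % increase to standard) × (standard dose ÷ drug dose).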

Test [2] relates to Canis familiaris. Kind of test: Compound was examined for effects on cardiac contractility after oral administration of 0.5 mg/Kg to conscious dogs for 1 hr. The test is classed as functional, Canis lupus familiaris, Heart. In outline: (§2)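 Conscious dogs dosed orally by gavage with a solution of test substance. QA interval recorded every 0.16 h from 0.5 h predose to up to 4 h postdose. Each time-point value is the mean of six consecutive sets, each set the mean over an 8-s period. Result is the change from mean predose control QA interval, read at 1 h and 3 h. Saline-dosed controls n = 8.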

Test [3] has as its system Canis familiaris. As to the kind of experiment: Compound was examined for effects on cardiac contractility to decrease in QA interval after oral administration of 0.5 mg/Kg to conscious dogs for 3h. It counts as functional, Canis lupus familiaris, Heart. The method, boiled down: as §2
The subject of test [4] is Canis familiaris. As to the kind of experiment: Compound was tested for cardiotonic activity after intravenous administration of 25 ug/Kg to anesthetized dogs. The test is classed as functional, Canis lupus familiaris. In outline: (§3)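 Anesthetized dogs with left ventricular pressure recorded by Millar catheter via the carotid artery. The signal is differentiated to give dP/dt max as the contractility index. Equilibration 0.75 h after surgery. Drug given iv in 0.9% saline 0.5 h after a standard inotrope (50 μg/kg). Doses repeated once control levels returned, at least 0.5 h apart. Result is % increase in dP/dt max after a single dose.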

Test [5] deals with Canis familiaris. Kind of test: Relative inotropic potency compared with 4-[4-[2-(1,1-dioxo-2-isothiazolidinyl)ethyl]-1-piperidinyl]-6,7-dimethoxyquinazoline at 50 ug/kg after administration at 12.5 ug/kg intravenously to anesthetized dogs. The test is classed as functional, Canis lupus familiaris. In outline: as §1
Test [6] concerns Canis familiaris. As to the kind of experiment: Compound was examined for effects on cardiac contractility after oral administration of 0.125 mg/Kg to conscious dogs for 1 hr. It counts as functional, Canis lupus familiaris, Heart. The method, boiled down: as §2
Test [7] has as its system Canis familiaris. As to the kind of experiment: Compound was examined for effects on cardiac contractility to decrease in QA interval after oral administration of 0.125 mg/Kg to conscious dogs for 3h. The test is classed as functional, Canis lupus familiaris, Heart. The method, boiled down: as §2
Test [8] deals with Canis familiaris. As to the kind of experiment: Compound was tested for cardiotonic activity after intravenous administration of 12.5 ug/Kg to anesthetized dogs. The test is classed as functional, Canis lupus familiaris. The method, boiled down: as §3
In test [9] the test system is Canis familiaris. As to the kind of experiment: Compound was examined for effects on cardiac contractility after oral administration of 0.25 mg/Kg to conscious dogs for 1 hr. It counts as functional, Canis lupus familiaris, Heart. In outline: as §2
Test [10] deals with Canis familiaris. Kind of test: Compound was examined for effects on cardiac contractility to decrease in QA interval after oral administration of 0.25 mg/Kg to conscious dogs for 3h. The test is classed as functional, Canis lupus familiaris, Heart. In outline: as §2
The test system of test [11] is Canis familiaris. As to the kind of experiment: Relative inotropic potency compared with 4-[4-[2-(1,1-dioxo-2-isothiazolidinyl)ethyl]-1-piperidinyl]-6,7-dimethoxyquinazoline at 50 ug/kg after administration at 10 ug/kg intravenously to anesthetized dogs. It counts as functional, Canis lupus familiaris. In outline:
as §1

In test [12] the test system is Canis familiaris. As to the kind of experiment: Compound was tested for cardiotonic activity after intravenous administration of 10 ug/Kg to anesthetized dogs. It counts as functional, Canis lupus familiaris. In outline:
as §3

Test [13] concerns Canis familiaris. As to the kind of experiment: Relative inotropic potency compared with 4-[4-[2-(1,1-dioxo-2-isothiazolidinyl)ethyl]-1-piperidinyl]-6,7-dimethoxyquinazoline at 50 ug/kg after administration at 6.5 ug/kg intravenously to anesthetized dogs. The test is classed as functional, Canis lupus familiaris. The note with it: in the assay text read “6.25 ug/kg” for “6.5 ug/kg”. In outline: as §1

Test [14] deals with Canis familiaris. As to the kind of experiment: Compound was examined for effects on cardiac contractility after oral administration of 0.0625 mg/Kg to conscious dogs for 1 hr. It counts as functional, Canis lupus familiaris, Heart. The method, boiled down:
as §2

Test [15] concerns Canis familiaris. As to the kind of experiment: Compound was examined for effects on cardiac contractility to decrease in QA interval after oral administration of 0.0625 mg/Kg to conscious dogs for 3h. The test is classed as functional, Canis lupus familiaris, Heart. In outline: as §2
Test [16] relates to Canis familiaris. Kind of test: Compound was tested for cardiotonic activity after intravenous administration of 6.25 ug/Kg to anesthetized dogs. The test is classed as functional, Canis lupus familiaris. In outline:
as §3

The test system of test [17] is Canis familiaris. As to the kind of experiment: Relative inotropic potency compared with 4-[4-[2-(1,1-dioxo-2-isothiazolidinyl)ethyl]-1-piperidinyl]-6,7-dimethoxyquinazoline at 50 ug/kg after administration at 250 ug/kg intravenously to anesthetized dogs. It counts as functional, Canis lupus familiaris. The method, boiled down:
as §1

The subject of test [18] is Canis familiaris. Kind of test: Compound was tested for cardiotonic activity after intravenous administration of 250 ug/Kg to anesthetized dogs. It counts as functional, Canis lupus familiaris. In outline:
as §3

Test [19] deals with Canis familiaris. As to the kind of experiment: Relative inotropic potency compared with 4-[4-[2-(1,1-dioxo-2-isothiazolidinyl)ethyl]-1-piperidinyl]-6,7-dimethoxyquinazoline at 50 ug/kg after administration at 50 ug/kg intravenously to anesthetized dogs. It counts as functional, Canis lupus familiaris. In outline:
as §1

In test [20] the test system is Canis familiaris. Kind of test: Compound was examined for effects on cardiac contractility after oral administration of 1 mg/Kg to conscious dogs for 1 hr. It counts as functional, Canis lupus familiaris, Heart. The method, boiled down: as §2
Test [21] deals with Canis familiaris. As to the kind of experiment: Compound was examined for effects on cardiac contractility to decrease in QA interval after oral administration of 1 mg/Kg to conscious dogs for 3h. It counts as functional, Canis lupus familiaris, Heart. In outline: as §2
Test [22] deals with Canis familiaris. Kind of test: Compound was tested for cardiotonic activity after intravenous administration of 50 ug/Kg to anesthetized dogs. The test is classed as functional, Canis lupus familiaris. The method, boiled down: as §3
Test [23] concerns Canis familiaris. Kind of test: Relative inotropic potency compared with 4-[4-[2-(1,1-dioxo-2-isothiazolidinyl)ethyl]-1-piperidinyl]-6,7-dimethoxyquinazoline at 50 ug/kg after administration of 50 ug/kg intravenously to anesthetized dogs. The test is classed as functional, Canis lupus familiaris. In outline:
as §1

The subject of test [24] is Canis familiaris. Kind of test: Relative inotropic potency compared with 4-[4-[2-(1,1-dioxo-2-isothiazolidinyl)ethyl]-1-piperidinyl]-6,7-dimethoxyquinazoline at 50 ug/kg after iv administration of 25 ug/kg to anesthetized dogs. It counts as functional, Canis lupus familiaris. In outline: as §1

With `Cc1cc(-n2cncn2)cc2ccc(O)nc12`, the Relative inotropic potency in test [1] amounted to 3.6. Besides, the “Decrease in QA interval” value in [2] and in test [3] was 21 ms throughout. In addition, the “Increase in dP/dt max” value in test [4] is reported as 67%.

With `Cc1cc(-n2ccnc2C)cc2ccc(O)nc12`, the Relative inotropic potency in [5] is listed as 5.5. The “Decrease in QA interval” value in [6] turned out to be 14 ms; in [7], 13 ms. In addition, the “Increase in dP/dt max” value in test [8] is listed as 50%.

`Cc1cc(-n2cnnn2)cc2ccc(O)nc12` displayed a Relative inotropic potency in test [1] of 3.4. In addition, the “Decrease in QA interval” value in test [9] was 15 ms; in test [10] it was 16 ms. Also, the “Increase in dP/dt max” value in test [4] came out at 117%.

For `Cc1cn(-c2cc(C)c3nc(O)cc(C)c3c2)c(C)n1`, in test [11], the Relative inotropic potency came to 1.2. Besides, in [12], the “Increase in dP/dt max” value was 10%.

`Cc1cc(-n2cnc(C(F)(F)F)c2)cc2ccc(O)nc12` returned a Relative inotropic potency in test [5] of 4.5. For the same compound, the “Decrease in QA interval” value is on record as 11 ms in test [6] and 5 ms in test [7]. In test [8], the “Increase in dP/dt max” value is reported as 82%.

`Cc1cn(-c2cc(C)c3nc(O)ccc3c2)cn1` had a Relative inotropic potency in test [13] of 16.3. Besides, the “Decrease in QA interval” value is 12 ms in [14] and 7 ms in [15]. For the same compound, the “Increase in dP/dt max” value in test [16] is recorded as 59%.

In turn, `Cc1cn(-c2ccc3nc(O)ccc3c2)c(C)n1` had a Relative inotropic potency in [17] of 0.2. Also, the “Increase in dP/dt max” value in [18] is on record as 29%.

For `Cc1cn(-c2cc(C)c3c(c2)CCC(=O)N3)c(C)n1`, the Relative inotropic potency in test [19] is recorded as 0.9. In addition, the “Decrease in QA interval” value in [20] is reported as 12 ms; in test [21], 13 ms. Further, in test [22], the “Increase in dP/dt max” value stood at 52%.

The compound `Cc1cn(-c2cc(C(F)(F)F)c3nc(O)ccc3c2)c(C)n1` displayed a Relative inotropic potency in test [17] of 0.2. Besides, the “Increase in dP/dt max” value in [18] worked out at 22%.

On to `Cc1cc(-n2cccn2)cc2ccc(O)nc12`, for which the Relative inotropic potency in test [23] was determined as 1.7. The “Increase in dP/dt max” value in test [22] is 79%.

`Cc1cc(-n2ncnn2)cc2ccc(O)nc12`: the Relative inotropic potency in test [19] is recorded as 1.1. Moreover, the “Increase in dP/dt max” value in [22] amounted to 24%.

`Cc1cc(-n2cncc2C)cc2ccc(O)nc12` gave a Relative inotropic potency in test [5] of 4.9. In addition, the “Decrease in QA interval” value in test [6] is recorded as 14 ms; in [7], 11 ms. In test [8], the “Increase in dP/dt max” value was determined as 55%.

As for `Cc1cc(-n2cnnc2)cc2ccc(O)nc12`, the Relative inotropic potency in [1] (in the assay text read “administration at 50 ug/kg” for “administration at 25 ug/kg”) stood at 2.3. The “Decrease in QA interval” value came out at 15 ms in [9] and 17 ms in [10]. Moreover, the “Increase in dP/dt max” value in test [22] worked out at 68%.

`Cc1cn(-c2cc(C)c3c(c2)C(C)CC(=O)N3)c(C)n1` (stereo unspecified) registered a Relative inotropic potency in [11] of 1.9. The “Increase in dP/dt max” value in [12] is given as 20%.

Regarding `Cc1cc(-n2ccnc2)cc2ccc(O)nc12`, the Relative inotropic potency in test [24] was 4.5. Besides, the “Decrease in QA interval” value in test [9] is reported as 20 ms; in test [10] it was 15 ms. Moreover, the “Increase in dP/dt max” value in test [4] came out at 139%.

In turn, `Cc1[nH]c(=O)c(C#N)cc1-c1ccncc1` [MILRINONE] gave a Relative inotropic potency in test [1] of 1.6. Moreover, the figures for the “Decrease in QA interval” value in test [9] and in [10] were 13 ms and 7 ms, respectively. For the same compound, the “Increase in dP/dt max” value in [4] was determined as 46%.

As for `Cc1cn(-c2cc(C)c3[nH]c(=O)ccc3c2)c(C)n1` [NANTERINONE], in test [5], the Relative inotropic potency is reported as 7.6. For the same compound, the “Decrease in QA interval” value in test [9] is 16 ms; in test [10] it was 17 ms. In addition, in test [8], the “Increase in dP/dt max” value was determined as 40%.
